≈ marks a conversion by molar mass, not a printed value.

Type in all cases: functional
Assay [1] has as its system Candida albicans. In words: Antifungal activity against Candida albicans SC5314 after 24 hrs by micro-broth dilution method. The settings on record: SC5314, 24 h. Summed up:
(§1)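 Broth microdilution per NCCLS on Candida albicans. Compounds were dissolved in DMSO, serially diluted in growth medium, inoculated and incubated at 35 °C. Growth was read at 24 h, and MIC80 was taken as the first well with about 80% growth reduction relative to the drug-free control. Values are the mean of three replicates.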
On the technique in general: Broth dilution looks for growth in wells or tubes with falling amounts of substance.

Assay [2] relates to Candida albicans. In words: Antifungal activity against Candida albicans Y0109 after 24 hrs by micro-broth dilution method. The settings on record: Y0109, 24 h. The method in brief: as §1
For assay [3], the system named is Cryptococcus neoformans. Briefly: Antifungal activity against Cryptococcus neoformans after 72 hrs by micro-broth dilution method. The method in brief: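 Cryptococcus neoformans tested by NCCLS micro-broth dilution. Compounds were dissolved in DMSO, serially diluted in medium, inoculated and incubated at 35 °C. MIC80 was read at 72 h as the first well showing approximately 80% growth reduction compared with the drug-free well. Values are the mean of three replicate tests.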

The subject of assay [4] is Candida parapsilosis. Briefly: Antifungal activity against Candida parapsilosis by micro-broth dilution method. The settings on record: Lodderomyces parapsilosis. Summed up: (§2)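 MIC80 by broth microdilution in 96-well format following NCCLS. Compounds were dissolved in DMSO, serially diluted in growth medium, inoculated and incubated at 35 °C. The endpoint was the first well with about 80% growth reduction versus the drug-free well. Values are means of three replicate tests.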

Assay [5] concerns Candida tropicalis. Briefly: Antifungal activity against Candida tropicalis by micro-broth dilution method. The method in brief:
as §2

In assay [6] the test system is Trichophyton rubrum. In words: Antifungal activity against Trichophyton rubrum by micro-broth dilution method. Summed up:
as §2

For assay [7], the system named is Kluyveromyces marxianus. Briefly: Antifungal activity against Candida kefyr by micro-broth dilution method. Summed up: as §2
The test system of assay [8] is Aspergillus fumigatus. In words: Antifungal activity against Aspergillus fumigatus by micro-broth dilution method. The method in brief: as §2

Broadly, the MIC is the smallest concentration in the dilution series that meets the test's criterion for growth inhibition. Read a high MIC as a less susceptible organism. With `CC(C)N(Cc1cn(Cc2cccc(Cl)c2)nn1)CC(O)(Cn1cncn1)c1ccc(F)cc1F` (configuration not stated), the MIC in assay [1] is less than 0.125 µg/mL; in assay [2] it was 0.0156 µg/mL (≈ 0.0311 µM); in assay [3], 32 µg/mL (≈ 63.7 µM); in assay [4], 4 µg/mL (≈ 7.97 µM); in assay [5] it was 2 µg/mL (≈ 3.98 µM); in assay [6], 2 µg/mL (≈ 3.98 µM). The figures for the MIC in assay [7] and in assay [8] were 0.25 µg/mL (≈ 0.498 µM) and more than 64 µg/mL, respectively.
For `CC(C)N(Cc1cn(Cc2ccccc2)nn1)CC(O)(Cn1cncn1)c1ccc(F)cc1F` (configuration not stated), the MIC was less than 0.125 µg/mL in assay [1]; 0.0039 µg/mL (≈ 0.00834 µM) in assay [2]; 8 µg/mL (≈ 17.1 µM) in assay [3]; 0.25 µg/mL (≈ 0.535 µM) in assay [4]; less than 0.125 µg/mL in assay [5]; less than 0.125 µg/mL in assay [6]. Moreover, the MIC was found to be 0.0625 µg/mL (≈ 0.134 µM) in assay [7] and 64 µg/mL (≈ 137 µM) in assay [8].
Regarding `CC(C)N(Cc1cn(Cc2ccc([N+](=O)[O-])cc2)nn1)CC(O)(Cn1cncn1)c1ccc(F)cc1F` (configuration not stated), the MIC in assay [1] is less than 0.125 µg/mL; in assay [2] it was 0.0039 µg/mL (≈ 0.00761 µM); in assay [3] it was 16 µg/mL (≈ 31.2 µM); in assay [4], 4 µg/mL (≈ 7.8 µM); in assay [5], 1 µg/mL (≈ 1.95 µM); in assay [6], 2 µg/mL (≈ 3.9 µM). The MIC is 0.25 µg/mL (≈ 0.488 µM) in assay [7] and more than 64 µg/mL in assay [8].
As to `C[C@@H](c1ncncc1F)[C@](O)(Cn1cncn1)c1ccc(F)cc1F` [VORICONAZOLE], the MIC was 32 µg/mL (≈ 91.6 µM) in assay [1]; less than 0.125 µg/mL in assay [2]; less than 0.125 µg/mL in assay [3]; less than 0.125 µg/mL in assay [4]; less than 0.125 µg/mL in assay [5]; 0.25 µg/mL (≈ 0.716 µM) in assay [6]. Moreover, the MIC was 0.0039 µg/mL (≈ 0.0112 µM) in assay [7] and less than 0.125 µg/mL in assay [8].
For the compound `OC(CN(Cc1cn(Cc2ccccc2Br)nn1)C1CC1)(Cn1cncn1)c1ccc(F)cc1F` (configuration not stated), the MIC in assay [1] was determined as 0.25 µg/mL (≈ 0.459 µM); in assay [2], 16 µg/mL (≈ 29.4 µM); in assay [3], 64 µg/mL (≈ 118 µM); in assay [4], 2 µg/mL (≈ 3.67 µM); in assay [5], 2 µg/mL (≈ 3.67 µM); in assay [6], 2 µg/mL (≈ 3.67 µM). For the same compound, the figures for the MIC in assay [7] and in assay [8] were 0.0625 µg/mL (≈ 0.115 µM) and more than 64 µg/mL, respectively.
For `Cc1cccc(Cn2cc(CN(CC(O)(Cn3cncn3)c3ccc(F)cc3F)C3CC3)nn2)c1` (configuration not stated), the MIC in assay [1] was 0.5 µg/mL (≈ 1.04 µM); in assay [2], 0.0156 µg/mL (≈ 0.0325 µM); in assay [3], 2 µg/mL (≈ 4.17 µM); in assay [4], less than 0.125 µg/mL; in assay [5], less than 0.125 µg/mL; in assay [6], less than 0.125 µg/mL. The MIC is 0.0156 µg/mL (≈ 0.0325 µM) in assay [7] and 64 µg/mL (≈ 133 µM) in assay [8].
Consider `CC(C)N(Cc1cn(Cc2c(Cl)cccc2Cl)nn1)CC(O)(Cn1cncn1)c1ccc(F)cc1F` (configuration not stated), for which the MIC in assay [1] was 0.0039 µg/mL (≈ 0.00727 µM); in assay [2] it was less than 0.125 µg/mL; in assay [3], 0.0625 µg/mL (≈ 0.117 µM); in assay [4] it was 0.0625 µg/mL (≈ 0.117 µM); in assay [5], 0.0156 µg/mL (≈ 0.0291 µM); in assay [6] it was 0.0156 µg/mL (≈ 0.0291 µM). In addition, the MIC in assay [7] is 0.0156 µg/mL (≈ 0.0291 µM); in assay [8], more than 64 µg/mL.
Consider `CC(C)N(Cc1cn(Cc2ccccc2Cl)nn1)CC(O)(Cn1cncn1)c1ccc(F)cc1F` (configuration not stated), for which the MIC was less than 0.125 µg/mL in assay [1]; 0.0039 µg/mL (≈ 0.00777 µM) in assay [2]; 16 µg/mL (≈ 31.9 µM) in assay [3]; 2 µg/mL (≈ 3.98 µM) in assay [4]; 1 µg/mL (≈ 1.99 µM) in assay [5]; less than 0.125 µg/mL in assay [6]. The figures for the MIC in assay [7] and in assay [8] were 0.25 µg/mL (≈ 0.498 µM) and more than 64 µg/mL, respectively.
Take `CC(C)N(Cc1cn(Cc2ccc(Cl)cc2)nn1)CC(O)(Cn1cncn1)c1ccc(F)cc1F` (configuration not stated): the minimum inhibitory concentration (MIC) in assay [1] was less than 0.125 µg/mL; in assay [2], 0.0625 µg/mL (≈ 0.125 µM); in assay [3], 4 µg/mL (≈ 7.97 µM); in assay [4] it was 2 µg/mL (≈ 3.98 µM); in assay [5], 0.5 µg/mL (≈ 0.996 µM); in assay [6] it was 0.5 µg/mL (≈ 0.996 µM). For the same compound, the MIC in assay [7] is 0.25 µg/mL (≈ 0.498 µM); in assay [8], more than 64 µg/mL.

The values above are taken from ChEMBL document CHEMBL1250476, “Synthesis and antifungal evaluation of novel triazole derivatives as inhibitors of cytochrome P450 14alpha-demethylase” (2010).
